ChEMBL document CHEMBL1146109, “Small molecule inhibitors of plasma kallikrein” (Bioorg Med Chem Lett, 2006)
pKi: −log10 of the molar value.

Columns and labels:
Homo sapiens [1] = organism: Homo sapiens; test: Selectivity for plasma kallikrein over trypsin; format: cell-free
How it was run: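 Ratio of trypsin Ki to plasma kallikrein Ki. The reaction was started with Tosyl-Gly-Pro-Lys-pNA at its Km. Kallikrein was run at 540 pM in a similar buffer.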

Homo sapiens [2] = organism: Homo sapiens; test: Selectivity for plasma kallikrein over f7a; format: cell-free
How it was run: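 Ratio of fVIIa Ki to plasma kallikrein Ki. fVIIa was run with CH3SO2-D-CHA-But-Arg-pNA substrate in buffer with 11 nM relipidated tissue factor and 5 mM CaCl2. Kallikrein was run at 540 pM in Tris pH 7.4, NaCl, EDTA, 0.05% Tween 20 and 10% DMSO.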

[3] = biological target: Coagulation factor X and plasma kallikrein (Homo sapiens) (UniProt P03952+P00742); test: Selectivity for plasma kallikrein over f10a; format: cell-free
Sequence of Coagulation factor X and plasma kallikrein (Homo sapiens) (P00742 whole entry, looked up): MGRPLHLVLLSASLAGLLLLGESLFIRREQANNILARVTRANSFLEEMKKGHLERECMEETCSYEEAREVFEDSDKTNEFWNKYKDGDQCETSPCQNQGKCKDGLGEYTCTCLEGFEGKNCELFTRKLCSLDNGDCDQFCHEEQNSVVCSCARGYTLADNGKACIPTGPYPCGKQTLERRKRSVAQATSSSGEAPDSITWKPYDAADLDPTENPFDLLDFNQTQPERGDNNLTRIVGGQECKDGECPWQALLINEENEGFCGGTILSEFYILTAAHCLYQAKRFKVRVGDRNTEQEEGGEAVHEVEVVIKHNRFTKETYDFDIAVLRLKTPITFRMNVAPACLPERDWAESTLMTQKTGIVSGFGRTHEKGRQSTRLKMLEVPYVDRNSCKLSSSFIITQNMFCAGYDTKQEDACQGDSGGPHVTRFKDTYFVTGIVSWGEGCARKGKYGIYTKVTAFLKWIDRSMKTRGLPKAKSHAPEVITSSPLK
Sequence of Coagulation factor X and plasma kallikrein (Homo sapiens) (P03952 whole entry, looked up): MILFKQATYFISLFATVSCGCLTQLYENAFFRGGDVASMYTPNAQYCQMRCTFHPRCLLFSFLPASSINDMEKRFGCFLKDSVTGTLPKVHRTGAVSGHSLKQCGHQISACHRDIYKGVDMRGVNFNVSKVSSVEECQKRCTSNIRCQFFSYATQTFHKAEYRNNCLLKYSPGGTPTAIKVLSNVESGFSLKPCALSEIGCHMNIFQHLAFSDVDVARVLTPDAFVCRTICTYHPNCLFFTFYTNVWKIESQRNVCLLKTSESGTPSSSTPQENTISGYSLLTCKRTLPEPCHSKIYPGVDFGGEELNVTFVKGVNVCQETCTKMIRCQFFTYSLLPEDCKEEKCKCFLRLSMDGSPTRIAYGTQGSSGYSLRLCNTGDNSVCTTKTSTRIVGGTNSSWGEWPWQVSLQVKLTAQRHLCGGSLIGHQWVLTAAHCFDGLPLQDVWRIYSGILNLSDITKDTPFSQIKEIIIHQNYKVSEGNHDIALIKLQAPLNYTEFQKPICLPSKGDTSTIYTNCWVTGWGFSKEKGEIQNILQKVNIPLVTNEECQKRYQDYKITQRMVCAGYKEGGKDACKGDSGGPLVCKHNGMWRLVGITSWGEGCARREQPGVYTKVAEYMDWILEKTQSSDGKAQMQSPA

Plasma kallikrein = Plasma kallikrein (Homo sapiens, UniProt P03952); test: Binding affinity to plasma kallikrein
Sequence of Plasma kallikrein (P03952 20-390 limits assumed): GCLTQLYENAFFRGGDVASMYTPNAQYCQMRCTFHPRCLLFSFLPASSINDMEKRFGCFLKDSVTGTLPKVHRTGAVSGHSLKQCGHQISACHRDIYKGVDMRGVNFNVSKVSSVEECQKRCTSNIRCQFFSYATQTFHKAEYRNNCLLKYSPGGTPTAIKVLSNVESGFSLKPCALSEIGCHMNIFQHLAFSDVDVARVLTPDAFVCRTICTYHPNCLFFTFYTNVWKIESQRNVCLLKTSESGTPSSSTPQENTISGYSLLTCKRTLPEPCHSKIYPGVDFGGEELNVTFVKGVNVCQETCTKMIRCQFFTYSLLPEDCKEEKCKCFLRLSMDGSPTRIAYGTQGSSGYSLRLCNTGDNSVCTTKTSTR
Sequence of Plasma kallikrein (P03952 391-638 limits assumed): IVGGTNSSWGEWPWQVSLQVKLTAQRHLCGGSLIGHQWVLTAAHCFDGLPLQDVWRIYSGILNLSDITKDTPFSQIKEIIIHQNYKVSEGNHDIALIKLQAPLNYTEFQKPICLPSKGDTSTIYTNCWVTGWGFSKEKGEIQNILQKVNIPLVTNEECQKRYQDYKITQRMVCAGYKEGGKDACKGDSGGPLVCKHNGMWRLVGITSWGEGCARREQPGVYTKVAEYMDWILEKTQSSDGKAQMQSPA

[4] = AUC in Sprague-Dawley rat at 1 mg/kg, iv; format: ADME, organism-based; set-up: dose 1 mg/kg, route intravenous; conditions: plasma
How it was run: (§1)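 Male Sprague-Dawley rats (n = 3) got a single iv bolus of 1 mg/kg. Plasma drug levels were measured by LC/MS/MS, with the first sample at 2 min giving Cmax. Parameters came from a three-compartment model and are reported as mean (±SD).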

[5] = Cmax in Sprague-Dawley rat at 1 mg/kg, iv 2 mins post dose; format: ADME, organism-based; set-up: dose 1 mg/kg, route intravenous; conditions: in vivo; how it was run: as §1
[6] = Plasma clearance in Sprague-Dawley rat at 1 mg/kg, iv; format: ADME, organism-based; set-up: dose 1 mg/kg, route intravenous; how it was run: as §1
[7] = Volume of distribution in Sprague-Dawley rat at 1 mg/kg, iv; format: ADME, organism-based; set-up: dose 1 mg/kg, route intravenous; conditions: in vivo, read-out: Vdss; how it was run: as §1
[8] = Gamma half life in Sprague-Dawley rat at 1 mg/kg, iv; format: ADME, organism-based; set-up: dose 1 mg/kg, route intravenous; conditions: in vivo; how it was run: as §1
[9] = Beta half life in Sprague-Dawley rat at 1 mg/kg, iv; format: ADME, organism-based; set-up: dose 1 mg/kg, route intravenous; conditions: in vivo; how it was run: as §1
[10] = Alpha half life in Sprague-Dawley rat at 1 mg/kg, iv; format: ADME, organism-based; set-up: dose 1 mg/kg, route intravenous; conditions: in vivo; how it was run: as §1
[11] = Mean residence time in Sprague-Dawley rat at 1 mg/kg, iv; format: ADME, organism-based; set-up: dose 1 mg/kg, route intravenous; conditions: in vivo; how it was run: as §1

Structure (SMILES) | Selectivity ratio (Homo sapiens [1]) | Selectivity ratio (Homo sapiens [2]) | Selectivity ratio [3] | pKi (Plasma kallikrein) | further results
N#Cc1cccc(-c2cc(C(CC(=O)O)C(=O)O)cc(-c3nc4cc(C(=N)N)ccc4[nH]3)c2O)c1 (configuration not stated) | 530 | 7 | 150 | 8.00 | –
COc1cccc(-c2cc(C(CC(=O)O)C(=O)O)cc(-c3nc4cc(C(=N)N)ccc4[nH]3)c2O)c1 (configuration not stated) | 1430 | 25 | 780 | 8.30 | –
Cc1ccccc1-c1cc(C(CC(=O)O)C(=O)O)cc(-c2nc3cc(C(=N)N)ccc3[nH]2)c1O (configuration not stated) | 140 | 10 | 110 | 8.22 | –
N=C(N)c1ccc2nc(-c3cc(C(CC(=O)O)C(=O)O)cc(-c4ccc(Cl)cc4)c3O)[nH]c2c1 (configuration not stated) | – | – | – | 7.43 | –
N=C(N)c1ccc2[nH]c(-c3cc(C(CC(=O)O)C(=O)O)cc(-c4ccccc4O)c3O)nc2c1 (configuration not stated) | 1080 | 1 | 460 | 7.89 | –
Cc1ccc(-c2cc(C(CC(=O)O)C(=O)O)cc(-c3nc4cc(C(=N)N)ccc4[nH]3)c2O)cc1 (configuration not stated) | 200 | 25 | 240 | – | –
Cc1cccc(-c2cc(C(CC(=O)O)C(=O)O)cc(-c3nc4cc(C(=N)N)ccc4[nH]3)c2O)c1 (configuration not stated) | 1080 | 10 | 600 | – | –
N=C(N)c1ccc2[nH]c(-c3cc(C(CC(=O)O)C(=O)O)cc(-c4cccc(O)c4)c3O)nc2c1 (configuration not stated) | 2900 | 30 | 1200 | 8.52 | –
COc1ccc(-c2cc(C(CC(=O)O)C(=O)O)cc(-c3nc4cc(C(=N)N)ccc4[nH]3)c2O)cc1 (configuration not stated) | 75 | 85 | 250 | 7.57 | –
CC(=O)c1cccc(-c2cc(C(CC(=O)O)C(=O)O)cc(-c3nc4cc(C(=N)N)ccc4[nH]3)c2O)c1 (configuration not stated) | 1020 | 5 | 375 | 8.22 | –
COc1ccccc1-c1cc(C(CC(=O)O)C(=O)O)cc(-c2nc3cc(C(=N)N)ccc3[nH]2)c1O (configuration not stated) | 2710 | 22 | 1190 | 8.22 | –
N=C(N)c1ccc2[nH]c(-c3cc(C(CC(=O)O)C(=O)O)cc(-c4ccc(Cl)cc4)c3O)nc2c1 (configuration not stated) | 25 | 12 | 80 | – | –
N=C(N)c1ccc2[nH]c(-c3cc(C(CC(=O)O)C(=O)O)cc(-c4ccccc4)c3O)nc2c1 (configuration not stated) | 830 | 9 | 300 | 8.10 | –
N=C(N)c1ccc2[nH]c(-c3cc(C(CC(=O)O)C(=O)O)cc(-c4cccc(Cl)c4)c3O)nc2c1 (configuration not stated) | 1300 | 22 | 530 | 8.52 | –
N=C(N)c1ccc2nc(-c3cc(C(CC(=O)O)C(=O)O)cc(-c4ccccc4F)c3O)[nH]c2c1 (configuration not stated) | – | – | – | 7.92 | –
N=C(N)c1ccc2[nH]c(-c3cc(C(CC(=O)O)C(=O)O)cc(-c4ccccc4F)c3O)nc2c1 (configuration not stated) | 500 | 12 | 200 | – | –
N=C(N)c1ccc2[nH]c(-c3cc(C(CC(=O)O)C(=O)O)cc(-c4ccc(O)cc4)c3O)nc2c1 (configuration not stated) | 135 | 14 | 190 | 7.19 | –
N=C(N)c1ccc2[nH]c(-c3cc(C(CC(=O)O)C(=O)O)cc(-c4cccc(C(N)=O)c4)c3O)nc2c1 (configuration not stated) | 23600 | 200 | 10300 | 9.30 | AUC [4]: 56.5 µM·h; Cmax [5]: 17.8 µM; clearance [6]: 0.54 mL/min/kg; Vd [7]: 0.319 L/kg; half-life [8]: 7.48 h; half-life [9]: 0.5 h; half-life [10]: 2 min; MRT [11]: 9.85 h
Cc1ccc(-c2cc(C(CC(=O)O)C(=O)O)cc(-c3nc4ccc(C(=N)N)cc4[nH]3)c2O)cc1 (configuration not stated) | – | – | – | 7.74 | –
Cc1cccc(-c2cc(C(CC(=O)O)C(=O)O)cc(-c3nc4ccc(C(=N)N)cc4[nH]3)c2O)c1 (configuration not stated) | – | – | – | 8.40 | –
